The results in this text go back to ChEMBL document CHEMBL1155448, “(3-Phenylsulfonylcycloalkano[e and d]pyrazolo[1,5-a]pyrimidin-2-yl)amines: potent and selective antagonists of the serotonin 5-HT6 receptor” (J Med Chem, 2010).

The target of data set [1] is 5-hydroxytryptamine receptor 2B (Homo sapiens, UniProt P41595). Briefly: Antagonist activity at human 5HT2B receptor expressed in HEK293 cells assessed as inhibition of alpha-Me-serotonin-induced intracellular calcium mobilization by spectrophotometry. Type of data set: functional, cell-based. Put shortly:
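Tetracycline-induced T-Rex 5-HT2B HEK cells, Fura-2AM loaded (4 μM, 30 min, room temp, dark), suspended at (3-4) × 10⁶ cells/mL, diluted into HEPES-buffered saline with 1.8 mM CaCl₂ in stirred cuvette. Compound added after 20-30 s baseline, then serotonin challenge; Fura-2 ratio 340/380 nm excitation, 510 nm emission. Ki from concentration-dependent inhibition; geometric mean of three to four experiments, duplicate curves.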

The target in data set [2] is T1, 5-hydroxytryptamine receptor 6 (Homo sapiens, UniProt P50406). Kind of data set: Antagonist activity at human 5HT6 receptor expressed in HEK293 cells assessed as inhibition of serotonin-induced cAMP release. Type of data set: functional, cell-based. Put shortly:
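Tetracycline-induced T-Rex 5-HT6 HEK cells in HBSS with 1 mM MgCl₂, 1 mM CaCl₂, 5 mM HEPES pH 7.4, 100 μM IBMX; compounds 15 min (0.1% DMSO final), then serotonin 10 nM final for 30 min at room temp. cAMP by LANCE TR-FRET. Ki from concentration-dependent inhibition; geometric mean of three to four independent experiments, each curve in duplicate.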

The target of data set [3] is T2, hERG (KCNH2) (Homo sapiens, UniProt Q12809). Briefly: Inhibition of human ERG expressed in […] cells at 90 uM after 3 to 8 mins by voltage clamp assay. In kind it is cell-based. The note with it: […] cells that express human ERG. The gist of the method: (§1)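 Automated whole-cell voltage clamp at 25 °C on HEK cells stably expressing human hERG; K-based intracellular (pH 7.2), Na-based extracellular (pH 7.4) solutions. 2 s pulses to +20 mV, 15 s interpulse; compound until steady current (3-8 min), washout, 10 μM cisapride control. Percent of vehicle tail current; triplicate, mean ± SEM at highest concentration.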

For data set [4], the target named is T1, 5-hydroxytryptamine receptor 6. Briefly: Displacement of [3H]lysergic acid diethylamide from human recombinant 5HT6 receptor expressed in human HeLa cells. In kind it is cell-based. Put shortly: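 Ki from concentration-dependent displacement of [3H]lysergic acid diethylamide in a contracted radioligand binding assay; each curve measured in duplicate.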

Data set [5] deals with T2, hERG (KCNH2). Kind of data set: Inhibition of human ERG expressed in […] cells at 3 uM after 3 to 8 mins by voltage clamp assay. In kind it is cell-based. The note with it: HEK297 cells that express human ERG. Put shortly: as §1
Data set [6] has as its target T2, hERG (KCNH2). Kind of data set: Inhibition of human ERG expressed in […] cells at 10 uM after 3 to 8 mins by voltage clamp assay. In kind it is cell-based. The note with it: HEK297 cells that express human ERG. The gist of the method: as §1
In data set [7] the target is T1, 5-hydroxytryptamine receptor 6. Briefly: Antagonist activity at 5HT6 receptor. Type of data set: functional. Put shortly: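 Human 5-HT6R expressed in HEK293 cells (T-Rex, tetracycline-induced a day before). Compounds preincubated 15 min in HBSS with 1 mM MgCl2, 1 mM CaCl2, 5 mM HEPES pH 7.4, 100 μM IBMX, 0.1% DMSO final. Serotonin then added to 10 nM final, 30 min at room temperature. cAMP measured by LANCE TR-FRET. Ki from concentration-dependent inhibition, geometric mean of 3-4 experiments, duplicate curves.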

Chain of 5-hydroxytryptamine receptor 2B (P41595 whole entry): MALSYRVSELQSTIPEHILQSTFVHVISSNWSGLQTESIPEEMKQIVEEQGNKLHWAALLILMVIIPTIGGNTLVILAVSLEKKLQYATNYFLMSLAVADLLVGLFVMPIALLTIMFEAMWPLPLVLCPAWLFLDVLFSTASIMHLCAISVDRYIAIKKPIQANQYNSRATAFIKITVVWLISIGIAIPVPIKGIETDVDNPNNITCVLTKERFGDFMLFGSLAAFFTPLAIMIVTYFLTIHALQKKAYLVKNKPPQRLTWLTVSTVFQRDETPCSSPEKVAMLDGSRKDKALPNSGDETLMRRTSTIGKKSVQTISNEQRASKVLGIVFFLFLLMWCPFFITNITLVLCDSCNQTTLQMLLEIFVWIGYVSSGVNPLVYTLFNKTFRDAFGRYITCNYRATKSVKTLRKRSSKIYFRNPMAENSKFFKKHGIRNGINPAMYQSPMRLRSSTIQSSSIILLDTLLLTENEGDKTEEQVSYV
T1 sequence (P50406 whole entry): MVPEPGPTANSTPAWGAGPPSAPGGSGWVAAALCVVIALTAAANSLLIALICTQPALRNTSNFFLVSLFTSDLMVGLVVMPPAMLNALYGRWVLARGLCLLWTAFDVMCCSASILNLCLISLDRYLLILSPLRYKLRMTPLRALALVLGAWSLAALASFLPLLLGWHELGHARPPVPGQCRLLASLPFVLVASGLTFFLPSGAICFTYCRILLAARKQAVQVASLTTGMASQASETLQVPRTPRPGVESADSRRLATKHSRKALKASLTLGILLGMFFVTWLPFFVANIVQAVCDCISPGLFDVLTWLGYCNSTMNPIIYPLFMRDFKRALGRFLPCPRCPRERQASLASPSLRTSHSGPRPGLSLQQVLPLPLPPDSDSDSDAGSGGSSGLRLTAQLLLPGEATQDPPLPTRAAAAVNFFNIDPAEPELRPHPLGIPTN
T2 sequence (Q12809 whole entry): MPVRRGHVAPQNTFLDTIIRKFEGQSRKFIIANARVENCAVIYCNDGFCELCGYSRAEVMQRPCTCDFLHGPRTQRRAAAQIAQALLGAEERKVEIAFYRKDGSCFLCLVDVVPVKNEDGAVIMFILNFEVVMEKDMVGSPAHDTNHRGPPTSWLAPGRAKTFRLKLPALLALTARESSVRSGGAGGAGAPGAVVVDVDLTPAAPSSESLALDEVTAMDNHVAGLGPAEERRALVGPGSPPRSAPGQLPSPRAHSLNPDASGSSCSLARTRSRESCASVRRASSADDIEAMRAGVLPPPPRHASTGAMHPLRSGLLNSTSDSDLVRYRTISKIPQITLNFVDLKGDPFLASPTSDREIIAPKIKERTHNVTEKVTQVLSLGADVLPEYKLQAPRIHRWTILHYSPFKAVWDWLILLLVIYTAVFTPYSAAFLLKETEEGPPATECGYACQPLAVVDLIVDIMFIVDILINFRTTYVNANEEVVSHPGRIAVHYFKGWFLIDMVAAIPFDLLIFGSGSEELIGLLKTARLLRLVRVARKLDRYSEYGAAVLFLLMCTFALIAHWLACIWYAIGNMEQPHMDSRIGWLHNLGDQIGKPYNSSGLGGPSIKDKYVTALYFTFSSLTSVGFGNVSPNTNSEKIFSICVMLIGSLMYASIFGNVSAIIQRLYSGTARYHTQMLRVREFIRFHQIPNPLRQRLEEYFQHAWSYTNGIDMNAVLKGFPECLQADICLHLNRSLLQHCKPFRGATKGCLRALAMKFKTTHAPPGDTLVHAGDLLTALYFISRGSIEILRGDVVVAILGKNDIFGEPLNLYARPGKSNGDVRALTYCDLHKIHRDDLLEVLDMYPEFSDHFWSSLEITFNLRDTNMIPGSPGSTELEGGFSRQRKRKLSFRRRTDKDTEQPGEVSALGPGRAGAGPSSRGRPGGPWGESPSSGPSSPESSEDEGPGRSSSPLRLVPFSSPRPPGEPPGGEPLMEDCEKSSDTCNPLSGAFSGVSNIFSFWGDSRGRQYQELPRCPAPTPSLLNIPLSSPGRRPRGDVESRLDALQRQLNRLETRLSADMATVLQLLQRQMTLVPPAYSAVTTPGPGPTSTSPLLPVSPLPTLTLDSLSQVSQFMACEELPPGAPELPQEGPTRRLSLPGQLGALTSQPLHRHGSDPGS

For the molecule `CNc1nn2c3c(cnc2c1S(=O)(=O)c1ccccc1)CCCC3`, the Ki in data set [1] is 153 nM; in data set [2], 0.259 nM. For the molecule `CNc1nn2cc3c(nc2c1S(=O)(=O)c1ccccc1)CCCC3`, the inhibition constant Ki in data set [1] came out at 169 nM; in data set [2], 0.542 nM. As for `Cc1nc2c(S(=O)(=O)c3ccccc3)c(N3CCNCC3)nn2c2c1CCC2`, the inhibition constant (Ki) in data set [2] was determined as 869 nM. `Cc1nc2c(S(=O)(=O)c3ccccc3)c(N(C)C)nn2c2c1CCC2`: the inhibition constant (Ki) in data set [2] was 25.5 nM. With `CN(C)c1nn2c3c(cnc2c1S(=O)(=O)c1ccccc1)CCC3`, in data set [2], the inhibitory constant (Ki) came out at 28.8 nM.

For `CNc1nn2c3c(cnc2c1S(=O)(=O)c1ccccc1)CCC3`, the results for the Ki in data set [1], in data set [2] and in data set [4] were 464 nM, 0.375 nM and 0.088 nM, respectively. In data set [3], this molecule returned an inhibition at 90 µM of 29.5%.

As for `CNc1nn2c3c(c(C)nc2c1S(=O)(=O)c1ccccc1)CCC3`, the inhibition constant Ki in data set [1] came to 188 nM; in data set [2], 0.413 nM. Moreover, the inhibition at 3 µM in data set [5] came out at 4.3%.

In data set [5], `CNc1nn2c(C)c3c(nc2c1S(=O)(=O)c1ccccc1)CCCC3` came in with an inhibition at 3 µM of 12.5%.

Turning to `CNc1nn2c3c(c(C)nc2c1S(=O)(=O)c1ccccc1)CCCC3`, the inhibition at 10 µM in data set [6] came to 52.4%. With `CSc1nn2c3c(c(C)nc2c1S(=O)(=O)c1ccccc1)CCCC3`, in data set [7], the midpoint of inhibition, the IC50, lay at 6 nM. For `Cc1nc2c(S(=O)(=O)c3ccccc3)c(N3CCNCC3)nn2c2c1CCCC2`, in data set [2], the Ki amounted to 1760 nM.
